Assay results: ChEMBL document CHEMBL3351317 (J Med Chem, 2014)

Columns and labels:
[1] = Distribution coefficient, log D between 1-octonol and aqueous phosphate buffer at pH 7.4; type: physicochemical; conditions: 1-octanol/aqueous phosphate buffer
Outline: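 logD measured as distribution between 1-octanol and aqueous phosphate buffer, pH 7.4.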

[2] = Intrinsic clearance in rat hepatocytes assessed per million cells; type: ADME, cell-based, Hepatocyte; conditions: read-out: CLH

logD [1]	hepatocyte CLint [2] [µL/min/1e6 cells]	Structure (SMILES)
2.6	–	C[C@@H]1CN(c2nnc(C(F)(F)F)o2)CCN1c1ncc(OCc2ccc(S(C)(=O)=O)cc2C#N)cn1
2.8	–	C[C@@H]1CN(c2nnc(C(F)(F)F)o2)CCN1c1ncc(OCc2ccc(C#N)cc2C#N)cn1
3.8	–	C[C@@H]1CN(c2nnc(C(F)(F)F)o2)CCN1c1ncc(OCc2ccc(C#N)cc2F)cn1

The next lines start with the compound.

Structure (SMILES)	logD [1]	hepatocyte CLint [2] [µL/min/1e6 cells]
C[C@@H]1CN(c2nnc(C(F)(F)F)o2)CCN1c1ncc(OCc2ccc(S(C)(=O)=O)cc2F)cn1	3	–
C[C@@H]1CN(c2nnc(C(F)(F)F)o2)CCN1c1ncc(OCc2ccc(S(C)(=O)=O)cc2)cn1	2.8	–
C[C@@H]1CN(c2nnc(C(F)(F)F)o2)CCN1c1ncc(OCc2ccc(CS(C)(=O)=O)cc2)cn1	2.6	–
C[C@@H]1CN(c2nnc(C(F)(F)F)o2)CCN1c1ncc(OCc2ccc(-n3cnnn3)cc2F)cn1	3.6	–
C[C@@H]1CN(c2nnc(C(F)(F)F)o2)CCN1c1ncc(OCc2ccc(CS(C)(=O)=O)cc2F)cn1	2.9	9
C[C@@H]1CN(c2nnc(C(F)(F)F)o2)CCN1c1ncc(OCc2ccc(OS(C)(=O)=O)cc2F)cn1	3.7	–
C[C@@H]1CN(c2nnc(C(F)(F)F)o2)CCN1c1ncc(OCc2ccc(C[S+](C)[O-])cc2F)cn1 (some centres not stated)	2.6	53
